This note sets out measurements from paper PMC8341804 (RSC Chemical Biology, 2021).

Data set [1] concerns PC-3 cells. Description: PMA induced cytoskeletal remodeling assay. It is filed as cell-based. The following applies: PC-3, serum starved 24 h, 5 μM peptide 4 h, 500 nM PMA 45 min.
Data set [2] deals with PC-3 cells. In words: Peptide uptake assay. Particulars: 5 μM FAM-labeled peptide, 4 h, fixed cells, fluorescence microscopy. It is filed as cell-based. The method, boiled down: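 PC-3 cells were incubated with 5 μM 5(6)-carboxyfluorescein-labeled test compound for four hours, then imaged by fluorescence microscopy to assess intracellular distribution.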
The subject of data set [3] is PKC. Description: PKC substrate phosphorylation assay. The following applies: serum starved PC-3, 1, 2.5, 5 μM peptide 4 h, PMA 5 min; n = 3. It is filed as cell-based. In short, it runs like this: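 Serum-starved PC-3 cells were exposed to the test compound (1, 2.5 or 5 μM) or DMSO vehicle for 4 h. A catalytic PKC inhibitor reference was given at 500 nM for 90 min. Cells were then stimulated with 500 nM PMA for 5 min, harvested and analysed by western blot for PKC substrate phosphorylation; n = 3.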

The target in data set [4] is Protein kinase C alpha type (Homo sapiens, UniProt P17252). In words: Proteomic mass spectrometry of biotin-streptavidin pulldown. It is filed as binding. Particulars: 5 µM biotin labeled peptide, A549 lysate, LC-MS/MS. The method, boiled down:
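Cell lysates were incubated for four hours with 5 μM biotin-labeled test compound or the corresponding scrambled control, with DMSO-treated lysate as negative control. Streptavidin–agarose beads were used for pulldown, and the eluates were analysed by mass spectrometry.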

As to “(5/6 FAM) - β-Ala - KAS(Nle)LCFKRRK*AAK*LK (sidechain bridge or staple) [CSTAD5]”, the “cell morphology after PMA stimulation (phase contrast)” value in data set [1] is listed as “predominantly maintained a flat, elongated morphology”. Besides, the “cellular uptake / cell permeability” value in data set [2] was “considerable permeation”. Further, the “phosphorylated PKC substrates (anti-PKC p-Serine substrate western blot)” value in data set [3] is given as “dose dependent reduction”. Besides, in data set [4], the “Present in pulldown: Protein kinase C alpha type (PRKCA)” value is listed as “present”.
In the case of “(5/6 FAM) - β-Ala - KAS(Nle)LCFKRRKK*AKA*K (sidechain bridge or staple) [CSTAD6]”, the “cell morphology after PMA stimulation (phase contrast)” value in data set [1] is given as “predominantly maintained a flat, elongated morphology”. Further, in data set [2], the “cellular uptake / cell permeability” value is “considerable permeation”. Besides, in data set [3], the “phosphorylated PKC substrates (anti-PKC p-Serine substrate western blot)” value was “dose dependent reduction”.
